Data as given in ChEMBL document CHEMBL1135673, “Antitumor imidazotetrazines. 41. Conjugation of the antitumor agents mitozolomide and temozolomide to peptides and lexitropsins bearing DNA major and minor groove-binding structural motifs” (J Med Chem, 2002).
Peptide text beside a SMILES is read from it. * marks the point of attachment. X1 = O=C(c1ncn2c(=O)n(CCCl)nnc12)*

Assays:
Format in all cases: functional, cell-based
[1] = In vitro cytotoxicity against mouse TLX5 lymphoma cells
In short: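 TLX5 lymphoma cells kept in exponential growth at 2 × 10⁴ cells/mL in RPMI 1640 with 15% fetal calf serum. Cells were dosed with drug in DMSO (10 μL per 2 mL well), triplicate wells per concentration, with DMSO-only controls. After 72 h at 37 °C under 5% CO₂, cells were Coulter-counted. IC₅₀ was taken from % of control growth plots as the mean of two determinations.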

[2] = In vitro cytotoxicity against human xeroderma pigmentosum fibroblast cells HMGZip (mer-)
In short: (§1)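 Xeroderma pigmentosum fibroblasts HMGZip 1a (Mer⁻) and HMGhAT 2b (Mer⁺) grown in MEM, plated at 1000 cells/well, and assayed by the method of Baer et al.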

[3] = In vitro cytotoxicity against human xeroderma pigmentosum fibroblast cells […] (mer+); in short: as §1

| Compound | IC50 [1] | IC50 [2] | IC50 [3] |
| --- | --- | --- | --- |
| COC(=O)[C@@H](NC(=O)[C@H](C)NC(=O)c1ncn2c(=O)n(CCCl)nnc12)C(C)C | 6.9 µM |  |  |
| CC(C)C[C@@H](NC(=O)c1ncn2c(=O)n(CCCl)nnc12)C(=O)O |  | 57 µM |  |
| COC(=O)C(CCCCN)NC(=O)c1ncn2c(=O)n(CCCl)nnc12 (stereo not drawn) |  | 68 µM |  |
| NC(=O)CNC(=O)c1ncn2c(=O)n(CCCl)nnc12 | 34 µM |  |  |
| C[C@@H](NC(=O)c1ncn2c(=O)n(CCCl)nnc12)C(=O)O |  | 198 µM |  |
| COC(=O)C(CO)NC(=O)c1ncn2c(=O)n(CCCl)nnc12 (stereo not drawn) | 5 µM |  |  |
| COC(=O)C(C)NC(=O)c1ncn2c(=O)n(CCCl)nnc12 (stereo not drawn) | 1.5 µM |  |  |
| CC(C)(C)NC(=O)c1ncn2c(=O)n(CCCl)nnc12 | 2 µM |  |  |
| O=C(O)c1ncn2c(=O)n(CCCl)nnc12 | 15.8 µM |  |  |
| COC(=O)C(CCSC)NC(=O)c1ncn2c(=O)n(CCCl)nnc12 (stereo not drawn) | 50 µM |  |  |
| CC(C)[C@H](NC(=O)[C@@H](NC(=O)c1ncn2c(=O)n(CCCl)nnc12)[C@@H](C)O)C(=O)NCC(=O)O |  | 437 µM | > 500 µM |
| COC(=O)C(Cc1c[nH]c2ccccc12)NC(=O)c1ncn2c(=O)n(CCCl)nnc12 (stereo not drawn) | 3.7 µM |  |  |
| CCOC(=O)CNC(=O)c1ncn2c(=O)n(CCCl)nnc12 | 25 µM |  |  |
| NCCCCC(NC(=O)c1ncn2c(=O)n(CCCl)nnc12)C(=O)O (stereo not drawn) |  | 42 µM |  |
| CC(C)[C@H](NC(=O)[C@@H](NC(=O)c1ncn2c(=O)n(CCCl)nnc12)[C@@H](C)O)C(=O)NCC(=O)N[C@@H](CCCN=C(N)N)C(=O)O (X1-TVGR-OH) |  | 288 µM | > 500 µM |
| CC(C)[C@H](NC(=O)[C@@H](NC(=O)c1ncn2c(=O)n(CCCl)nnc12)[C@@H](C)O)C(=O)N[C@@H](CO)C(=O)N[C@@H](CCCN=C(N)N)C(=O)O (X1-TVSR-OH) |  | 351 µM | > 500 µM |
| NC(=O)c1ncn2c(=O)n(CCCl)nnc12 [MITOZOLOMIDE] | 2.5 µM | 20 µM | 30 µM |
| Cn1nnc2c(C(N)=O)ncn2c1=O [TEMOZOLOMIDE] | 5 µM |  |  |
